# Experimental data: ChEMBL document CHEMBL3860086, “Antivirulence C-Mannosides as Antibiotic-Sparing, Oral Therapeutics for Urinary Tract Infections” (J Med Chem, 2016)
# Activity calls are given as the source filed them. The rule behind the calls is not given here.
# Experiments:
# Escherichia coli [1] = assay: (§1) Antibacterial activity against Escherichia coli UTI89 with kanamycin cassette inserted in chromosome in C3H/HeN mouse acute cystitis model assessed as decrease in bacterial burden in urinary bladder at 25 mg/kg, po administered 30 mins prior to infection measured at 6 hrs post infection relative to control; type: functional
# Procedure, shortened: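 Female C3H/HeN mice (6–8 weeks) get 25 mg/kg mannoside by mouth in 10% cyclodextrin 30 min before infection. Infection is transurethral: 50 μL of 1–2 × 10^7 UTI89KAN under isoflurane. The inoculum is grown type 1-inducing (2 × 24 h static LB, 37 °C), washed and resuspended in PBS. At 6 h, bladders are homogenized, serially diluted and plated on LB with 50 μg/mL kanamycin for CFU.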
# [2] = target: Type 1 fimbrin D-mannose specific adhesin (Escherichia coli K-12) (UniProt P08191); assay: Inhibition of Escherichia coli UTI89 FimH assessed as decrease in hemagglutination of guinea pig red blood cells after 4 to 18 hrs
# Type 1 fimbrin D-mannose specific adhesin (Escherichia coli K-12), sequence (P08191 whole entry, the tested form may be a part): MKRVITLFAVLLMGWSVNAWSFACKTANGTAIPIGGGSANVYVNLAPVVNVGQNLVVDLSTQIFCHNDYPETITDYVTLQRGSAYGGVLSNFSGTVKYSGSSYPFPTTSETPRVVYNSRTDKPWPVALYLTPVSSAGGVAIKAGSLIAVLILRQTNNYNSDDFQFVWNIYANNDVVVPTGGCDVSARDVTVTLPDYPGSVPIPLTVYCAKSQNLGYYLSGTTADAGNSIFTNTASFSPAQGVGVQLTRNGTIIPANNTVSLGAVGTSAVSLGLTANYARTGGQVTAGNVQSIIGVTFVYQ
# Procedure, shortened: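 Hemagglutination inhibition with clinical UPEC strain UTI89 and guinea pig red blood cells, run per an earlier described protocol.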
# [3] = target: Type 1 fimbrin D-mannose specific adhesin (Escherichia coli K-12) (UniProt P08191); assay: Binding affinity to Escherichia coli UTI89 FimH lectin domain at 100 uM after 30 mins by SYPRO Orange-staining-based differential scanning fluorimetry
# Procedure, shortened: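 Thermal shift (DSF) binding with FimH lectin domain (FimHL) at 10 μM, with or without 100 μM mannoside; otherwise run per an earlier described method.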
# [4] = Clearance in Sprague-Dawley rat at 3 mg/kg, iv after 5 mins to 24 hrs by LC-MS/MS analysis; type: ADME, organism-based; conditions: in vivo
# Procedure, shortened: (§2)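 Rat plasma PK: mannoside concentrations in plasma followed after either a 10 mg/kg oral dose or a 3 mg/kg intravenous dose.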
# [5] = Drug uptake in C3H/HeN mouse urine at 50 mg/kg, po administered through gavage after 8 hrs by LC-MS/MS analysis; type: ADME, organism-based; conditions: read-out: Drug uptake
# Procedure, shortened: (§3)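 Mouse urine PK: C3H/HeN mice given 100 μL of 10 mg/mL mannoside in 10% cyclodextrin (50 mg/kg) by oral gavage. Urine sampled at several time points over 8 h and mannoside quantified by HPLC and mass spectrometry.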
# [6] = Drug uptake in C3H/HeN mouse urine at 50 mg/kg, po administered through gavage after 1 hr by LC-MS/MS analysis; type: ADME, organism-based; conditions: in vivo; procedure, shortened: as §3
# [7] = Ratio of drug level in C3H/HeN mouse urine to IC50 for Escherichia coli UTI89 FimH-mediated biofilm formation
# [8] = Half life in simulated gut fluid (unknown origin); type: ADME
# Procedure, shortened: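 Stability is measured in simulated gut fluid at pH 1.2.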
# [9] = Half life in liver microsomes (unknown origin); type: ADME
# [10] = Volume of distribution at steady state in Sprague-Dawley rat at 3 mg/kg, iv after 5 mins to 24 hrs by LC-MS/MS analysis; type: ADME, organism-based; conditions: in vivo; procedure, shortened: as §2
# [11] = Oral bioavailability in Sprague-Dawley rat at 10 mg/kg after 15 mins to 24 hrs by LC-MS/MS analysis; type: ADME, organism-based; conditions: in vivo; procedure, shortened: as §2
# Escherichia coli [12] = assay: as §1, with “chronic” for “acute”, “50” for “25”, “14 days post” for “30 mins prior to”, “12” for “6”, “dose (reference value: 10^7 CFU)” for “infection relative to control”; type: functional
# Procedure, shortened: (§4)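 Female C3H/HeN mice (6–8 weeks) are infected transurethrally under isoflurane with 1–2 × 10^8 UTI89KAN (type 1-induced, PBS-washed) in 50 μL. Urine titers at day 12 select chronic infection (≥10^5). At 2 weeks, mice get oral gavage of 100 μL mannoside in 10% cyclodextrin. At set times, bladders are homogenized, serially diluted and plated on kanamycin LB for CFU.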
# Escherichia coli [13] = assay: as §1, with “mouse chronic” for “mouse acute”, “administered 14 days post” for “administered 30 mins prior to”, “at 12” for “at 6”, “post dose” for “post infection”; type: functional; procedure, shortened: as §4
# Escherichia coli [14] = assay: as §1, with “chronic” for “acute”, “50” for “25”, “14 days post” for “30 mins prior to”, “2” for “6”, “dose (reference value: 10^7 CFU)” for “infection relative to control”; type: functional; procedure, shortened: as §4
# Escherichia coli [15] = assay: as §1, with “chronic” for “acute”, “50” for “25”, “14 days post” for “30 mins prior to”, “dose (reference value: 10^7 CFU)” for “infection relative to control”; type: functional; procedure, shortened: as §4
# [16] = Ratio of drug level in C3H/HeN mouse urine to EC90 for Escherichia coli UTI89 FimH-mediated hemagglutination of guinea pig red blood cells
EC90 [2],Tm [3],SMILES,also measured
32 nM,75 °C,Cc1cc(-c2ccc3c(c2)C(=O)NCC3)ccc1O[C@H]1O[C@H](CO)[C@@H](O)[C@H](O)[C@@H]1O,
16000 nM,,COC(=O)c1cccc(-c2ccc(NC(=O)[C@H]3O[C@H](CO)[C@@H](O)[C@H](O)[C@@H]3O)cc2)c1,
62 nM,74.5 °C,CNC(=O)c1cccc(-c2ccc(O[C@H]3O[C@H](CO)[C@@H](O)[C@H](O)[C@@H]3O)c(C)c2)c1,clearance [4]: 98.4 mL/min/kg; concentration at 8 h [5]: 1 µM; Drug uptake [6]: Active; Ratio [7]: > 10
500 nM,73.2 °C,CNC(=O)c1cccc(-c2ccc(O[C@H]3O[C@H](CO)[C@@H](O)[C@H](O)[C@@H]3O)cc2)c1,
62 nM,75 °C,Cc1cc(-c2cccc3cnccc23)ccc1O[C@H]1O[C@H](CO)[C@@H](O)[C@H](O)[C@@H]1O,
16000 nM,,O=C(NC[C@H]1O[C@H](CO)[C@@H](O)[C@H](O)[C@@H]1O)c1ccc(Br)cc1,
1000 nM,,CNC(=O)c1cccc(-c2ccc(C[C@H]3O[C@H](CO)[C@@H](O)[C@H](O)[C@@H]3O)cc2)c1,
24000 nM,67.2 °C,CNC(=O)c1cccc(-c2ccc([C@H](O)[C@H]3O[C@H](CO)[C@@H](O)[C@H](O)[C@@H]3O)cc2)c1,
4000 nM,,COC(=O)c1cccc(-c2ccc(N[C@H]3O[C@H](CO)[C@@H](O)[C@H](O)[C@@H]3O)cc2)c1,
2000 nM,,CNC(=O)c1cccc(-c2ccc(C[C@H]3O[C@H](CO)[C@@H](O)[C@H](O)[C@@H]3O)c(C)c2)c1,
,,CNC(=O)c1cccc(-c2ccc(O[C@H]3O[C@H](COP(=O)(O)O)[C@@H](O)[C@H](O)[C@@H]3O)c(C)c2)c1,Activity (Escherichia coli [1]): Active
20 nM,75.1 °C,Cc1cc(-c2ccc3ccnc(N)c3c2)ccc1O[C@H]1O[C@H](CO)[C@@H](O)[C@H](O)[C@@H]1O,
24000 nM,66.4 °C,CNC(=O)c1cccc(-c2ccc([C@H](O)[C@H]3O[C@H](CO)[C@@H](O)[C@H](O)[C@@H]3O)c(C)c2)c1,
250 nM,72.8 °C,CNC(=O)c1cccc(-c2ccc([C@@H](O)[C@H]3O[C@H](CO)[C@@H](O)[C@H](O)[C@@H]3O)cc2)c1,
32000 nM,,OC[C@H]1O[C@H](n2cc(-c3ccccc3)nn2)[C@@H](O)[C@@H](O)[C@@H]1O,
,,CNC(=O)c1cccc(-c2ccc(O[C@H]3O[C@H](COC(C)=O)[C@@H](OC(C)=O)[C@H](OC(C)=O)[C@@H]3OC(C)=O)c(C)c2)c1,Activity (Escherichia coli [1]): Active; concentration at 8 h [5]: 20 µM; Activity (Escherichia coli [13]): Active; Ratio [7]: > 10
4000 nM,,COC(=O)c1cccc(-c2ccc(S[C@H]3O[C@H](CO)[C@@H](O)[C@H](O)[C@@H]3O)cc2)c1,
125 nM,74.6 °C,Cc1cc(-c2cccc3cnccc23)ccc1[C@@H](O)[C@H]1O[C@H](CO)[C@@H](O)[C@H](O)[C@@H]1O,

SMILES,EC90 [2],Tm [3],also measured
Cc1cc(-c2ccc3c(c2)C(=O)NCC3)ccc1[C@@H](O)[C@H]1O[C@H](CO)[C@@H](O)[C@H](O)[C@@H]1O,6 nM,76.5 °C,Activity (Escherichia coli [1]): Active
Cc1cc(-c2ccc3cc[nH]c(=O)c3c2)ccc1O[C@H]1O[C@H](CO)[C@@H](O)[C@H](O)[C@@H]1O,31 nM,75.4 °C,clearance [4]: 408 mL/min/kg; fold change (FC) (Escherichia coli [1]): 2; half-life [8]: > 2 h; half-life [9]: > 2 h; Vdss [10]: 6.7 L; F [11]: 7%
Cc1cc(-c2ccc3cc[nH]c(=O)c3c2)ccc1[C@@H](O)[C@H]1O[C@H](CO)[C@@H](O)[C@H](O)[C@@H]1O,8 nM,77.5 °C,fold change (FC) (Escherichia coli [1]): 2
CNC(=O)c1cc(C(=O)NC)cc(-c2ccc(O[C@H]3O[C@H](CO)[C@@H](O)[C@H](O)[C@@H]3O)c(C)c2)c1,16 nM,,Activity (Escherichia coli [12]): 100000 CFU; half-life [8]: > 2 h; Activity (Escherichia coli [13]): Active; half-life [9]: > 2 h; Activity (Escherichia coli [14]): 100000 CFU; Activity (Escherichia coli [15]): 10000 CFU; Drug uptake [6]: Active; Ratio [7]: > 10
CNC(=O)c1cccc(-c2ccc([C@@H](O)[C@H]3O[C@H](CO)[C@@H](O)[C@H](O)[C@@H]3O)c(C)c2)c1,31 nM,75.4 °C,clearance [4]: 34.9 mL/min/kg; concentration at 8 h [5]: 50 µM; fold change (FC) (Escherichia coli [13]): 3; Ratio [16]: 1600; Ratio [7]: > 10
Cc1cc(-c2ccc3ccnc(N)c3c2)ccc1[C@@H](O)[C@H]1O[C@H](CO)[C@@H](O)[C@H](O)[C@@H]1O,6 nM,77.7 °C,Activity (Escherichia coli [1]): Active
